ChEMBL document CHEMBL4373680, “Small antibacterial molecules highly active against drug-resistant Staphylococcus aureus” (Medchemcomm, 2019)

Legend:
Staphylococcus aureus [1] = experiment: Antibacterial activity against methicillin-resistant Staphylococcus aureus R3889 clinical isolate after 24 hrs by tecan plate reader analysis; format: functional; conditions: R3889, 24 h
Summary of the method: (§1)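 Colony grown 24 h on NB agar at 37 °C, then 6 h in nutrient broth to mid-log (10⁸ CFU/mL by drop plating), diluted to 10⁵ CFU/mL in Mueller Hinton broth; added 9:1 to two-fold serial compound dilutions in MHB. Incubated 24 h, 37 °C; OD600 read. Triplicate per concentration, experiment run twice; MIC taken from the range of triplicate OD values.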

Pseudomonas aeruginosa = experiment: Antibacterial activity against Pseudomonas aeruginosa MTCC 424 after 24 hrs by tecan plate reader analysis; format: functional; conditions: MTCC 424, 24 h
Summary of the method: (§2)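 Broth microdilution MIC. Glycerol stocks grown on MacConkey agar 24 h at 37 °C, then a single colony in nutrient broth 6 h to mid-log (~10⁸ CFU/mL). Cells diluted to 10⁵ CFU/mL in Mueller Hinton broth and added to two-fold compound dilutions. Incubated 24 h at 37 °C, OD600 read. Triplicate wells, experiment run twice.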

[2] = Ratio of EC50 for human A549 cells to MIC for vancomycin-resistant Staphylococcus aureus clinical isolate 2; format: toxicity
Staphylococcus aureus [3] = experiment: Bactericidal activity against planktonic phase of methicillin-resistant Staphylococcus aureus ATCC 33591 assessed as bacterial killing at 32 ug/ml incubated for 1 hr followed by plating on agar plate for 24 hrs by time-kill kinetic assay relative to control; format: functional
Summary of the method: (§3)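 Time-kill: 6 h mid-log culture diluted to 10⁵ CFU/mL in MHB, incubated at 37 °C with compound at […]; 0.9% saline control. Aliquots at 1, 2, 4, 6, 8 and 12 h ten-fold diluted in saline, plated on NB agar 24 h at 37 °C; colonies counted, log scale.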

Staphylococcus aureus [4] = experiment: Bactericidal activity against planktonic phase of methicillin-resistant Staphylococcus aureus R3545 assessed as bacterial killing at 32 ug/ml incubated for 1 hr followed by plating on agar plate for 24 hrs by time-kill kinetic assay relative to control; format: functional; summary of the method: as §3
Acinetobacter baumannii = experiment: Antibacterial activity against Acinetobacter baumannii MTCC 1425 after 24 hrs by tecan plate reader analysis; format: functional; conditions: MTCC 1425, 24 h; summary of the method: as §2
Staphylococcus aureus [5] = experiment: Antibacterial activity against methicillin-resistant Staphylococcus aureus R3545 clinical isolate after 24 hrs by tecan plate reader analysis; format: functional; conditions: R3545, 24 h; summary of the method: as §1
[6] = Selectivity index, ratio of HC50 for human erythrocytes to MIC for methicillin-resistant Staphylococcus aureus ATCC 33591; format: toxicity; conditions: read-out: Selectivity Index
Staphylococcus aureus [7] = experiment: Antibacterial activity against vancomycin-resistant Staphylococcus aureus clinical isolate 1 after 24 hrs by tecan plate reader analysis; format: functional; conditions: clinical isolate 1, 24 h; summary of the method: as §1
[8] = Ratio of EC50 for dog MDCK cells to MIC for vancomycin-resistant Staphylococcus aureus clinical isolate 1; format: toxicity
MDCK = experiment: Cytotoxicity against dog MDCK cells after 24 hrs by alamar blue assay; format: cell-based; conditions: Canis lupus familiaris
Summary of the method: (§4)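 About 10⁴ cells/well in DMEM with 10% FBS. Medium replaced with two-fold compound dilutions and incubated 24 h at 37 °C, 5% CO₂. Alamar Blue added for a further 4 h, absorbance 570 nm (600 nm reference). Viability normalized to untreated and 0.1% Triton-X wells. Triplicates; sigmoidal fit gives the 50% viability concentration.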

Staphylococcus aureus [9] = experiment: Antibacterial activity against vancomycin-resistant Staphylococcus aureus clinical isolate 4 after 24 hrs by tecan plate reader analysis; format: functional; conditions: clinical isolate 4, 24 h; summary of the method: as §1
Escherichia coli = experiment: Antibacterial activity against Escherichia coli MTCC 443 after 24 hrs by tecan plate reader analysis; format: functional; conditions: MTCC 443, 24 h; summary of the method: as §2
Staphylococcus aureus [10] = experiment: Induction of membrane depolarization in Staphylococcus aureus R3545 assessed as increase in fluorescence intensity measured upto 28 mins by DiSC3 staining based fluorescence spectroscopic technique; format: functional, organism-based
Summary of the method: (§5)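 Mid-log MRSA washed in 5 mM HEPES pH 7.4 and resuspended in 1:1:1 HEPES (5 mM), glucose (5 mM) and KCl (100 mM). Loaded with DiSC3(5) at 2 µM final, 30 min in the dark. Baseline fluorescence (ex 622/em 670 nm) read 4 min, compound added, monitored to 28 min. Water control; triplicates averaged.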

Staphylococcus aureus [11] = experiment: Bactericidal activity against planktonic phase of methicillin-resistant Staphylococcus aureus ATCC 33591 assessed as log reduction in bacterial colony forming units at 16 ug/ml incubated for 2 hrs followed by plating on agar plate for 24 hrs by time-kill kinetic assay; format: functional; summary of the method: as §3
Staphylococcus aureus [12] = experiment: Induction of membrane depolarization in Staphylococcus aureus ATCC 33591 assessed as increase in fluorescence intensity measured upto 28 mins by DiSC3 staining based fluorescence spectroscopic technique; format: functional, organism-based; summary of the method: as §5
A549 = experiment: Cytotoxicity against human A549 cells after 24 hrs by alamar blue assay; format: cell-based; conditions: A549, 24 h; summary of the method: as §4
Staphylococcus aureus [13] = experiment: Induction of membrane permeabilization in Staphylococcus aureus ATCC 33591 assessed as increase in fluorescence intensity measured upto 28 mins by propidium iodide staining based fluorescence spectroscopic technique; format: functional, organism-based
Summary of the method: (§6)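 Mid-log MRSA washed in 5 mM HEPES and resuspended in 1:1 HEPES (5 mM) and glucose (5 mM). Propidium iodide added at 10 µM final. Baseline fluorescence (ex 535/em 617 nm) read 4 min, compound in water added, read to 28 min. Water control; triplicates averaged.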

Staphylococcus aureus [14] = experiment: Antibacterial activity against methicillin-resistant Staphylococcus aureus ATCC 33591 after 24 hrs by tecan plate reader analysis; format: functional; conditions: ATCC 33591, 24 h; summary of the method: as §1
Staphylococcus aureus [15] = experiment: Bactericidal activity against planktonic phase of methicillin-resistant Staphylococcus aureus R3545 assessed as log reduction in bacterial colony forming units at 16 ug/ml incubated for 4 hrs followed by plating on agar plate for 24 hrs by time-kill kinetic assay; format: functional; summary of the method: as §3
Staphylococcus aureus [16] = experiment: Antibacterial activity against methicillin-resistant Staphylococcus aureus R3890 clinical isolate after 24 hrs by tecan plate reader analysis; format: functional; conditions: R3890, 24 h; summary of the method: as §1
[17] = Ratio of EC50 for dog MDCK cells to MIC for vancomycin-resistant Staphylococcus aureus clinical isolate 2; format: toxicity
Staphylococcus aureus [18] = experiment: Induction of membrane permeabilization in Staphylococcus aureus R3545 assessed as increase in fluorescence intensity measured upto 28 mins by propidium iodide staining based fluorescence spectroscopic technique; format: functional, organism-based; summary of the method: as §6
Klebsiella pneumoniae = experiment: Antibacterial activity against Klebsiella pneumoniae ATCC 700603 after 24 hrs by tecan plate reader analysis; format: functional; conditions: Klebsiella pneumoniae, 700603, 24 h; summary of the method: as §2
[19] = Hemolytic activity in human erythrocytes after 1 hr; format: ADME, cell-based, Erythrocyte
Summary of the method: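 Heparinized donor blood. Erythrocytes washed three times in PBS and resuspended to 5 vol%, then mixed 3:1 with compound serially diluted in water. Incubated 1 h at 37 °C and centrifuged. Supernatant A540 read; % hemolysis relative to water and 0.1 vol% Triton-X controls.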

[20] = Ratio of EC50 for human A549 cells to MIC for vancomycin-resistant Staphylococcus aureus clinical isolate 1; format: toxicity

CCCCCCCCNC(=O)C[N+](C)(CCO)CCCCCC[N+](C)(CCO)CC(=O)NCCCCCCCC.[Br-].[Br-] (stereo unspecified)
MIC (Staphylococcus aureus [1]): 1 µg/mL | MIC (Pseudomonas aeruginosa): 16 µg/mL | selectivity ratio [2]: 22 | Activity (Staphylococcus aureus [3]): 100% | Activity (Staphylococcus aureus [4]): 100% | MIC (Acinetobacter baumannii): 16 µg/mL | MIC (Staphylococcus aureus [5]): 1 to 2 µg/mL | selectivity ratio [6]: 222 | MIC (Staphylococcus aureus [7]): 2 µg/mL | selectivity ratio [8]: 22 | EC50 (MDCK): 45 µg/mL | MIC (Staphylococcus aureus [9]): 2 µg/mL | MIC (Escherichia coli): 4 to 8 µg/mL | Activity (Staphylococcus aureus [10]): Dose-dependent effect | Activity (Staphylococcus aureus [11]): 5.4 log10CFU/ml | Activity (Staphylococcus aureus [12]): Dose-dependent effect | EC50 (A549): 44 µg/mL | Activity (Staphylococcus aureus [13]): Dose-dependent effect | MIC (Staphylococcus aureus [14]): 1 to 2 µg/mL | Activity (Staphylococcus aureus [15]): 5.6 log10CFU/ml | MIC (Staphylococcus aureus [16]): 4 µg/mL | selectivity ratio [17]: 22 | Activity (Staphylococcus aureus [18]): Dose-dependent effect | MIC (Klebsiella pneumoniae): 32 µg/mL | HC50 at 1 h [19]: 222 µg/mL | selectivity ratio [20]: 22
